By Kd is commonly meant the constant that tells how readily two partners part at equilibrium. A word on the IC50: it is the point on the concentration scale where inhibition reaches its midpoint.

From ChEMBL document CHEMBL3784941, “Rational Design, Synthesis, and Preliminary Structure-Activity Relationships of α-Substituted-2-Phenylcyclopropane Carboxylic Acids as Inhibitors of Salmonella typhimurium O-Acetylserine Sulfhydrylase” (J Med Chem, 2016) come the findings set out here.

Data set [1] in a line: Binding affinity to recombinant Salmonella typhimurium His6-tagged OASS-A expressed in Escherichia coli by fluorimetric titration method. More on the design: species or system Salmonella enterica subsp. enterica serovar Typhimurium. The method in brief: (§1)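 OASS coenzyme fluorescence titrated with ligand. Conditions were 0.5−1.0 μM enzyme in 100 mM Hepes, pH 7.0, at 20 °C. Excitation was at 412 nm and the emission spectra were recorded. Intensity at 500 nm, minus the ligand-free signal, was fitted to a single-site binding isotherm to give Kdiss.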

Data set [2] is described as follows: Inhibition of recombinant Salmonella typhimurium His10-tagged OASS-B expressed in Escherichia coli using OAS as substrate by discontinuous assay. Also noted: species or system Salmonella enterica subsp. enterica serovar Typhimurium.
The nature of data set [3]: Inhibition of recombinant Salmonella typhimurium His6-tagged OASS-A expressed in Escherichia coli using OAS as substrate by discontinuous assay. More on the design: species or system Salmonella enterica subsp. enterica serovar Typhimurium.
Data set [4] can be described thus: Binding affinity to recombinant Salmonella typhimurium His10-tagged OASS-B expressed in Escherichia coli by fluorimetric titration method. More on the design: species or system Salmonella enterica subsp. enterica serovar Typhimurium. The method in brief:
as §1

For data set [5], the system named is Salmonella enterica subsp. enterica serovar Typhimurium. Kind of data set: Binding affinity to recombinant Salmonella typhimurium His6-tagged OASS-A expressed in Escherichia coli at <20 uM by fluorimetric titration method. The method in brief: as §1
Data set [6] is described as follows: Solubility in 100 mM HEPES buffer at pH 7 containing 1% DMSO at >20 uM at 20 degC. Format: physicochemical.

Calls of active or inactive are those of the source. The rule behind the calls is not given here.

For the molecule `O=C(O)[C@]1(Cc2ccc(Cl)cc2)C[C@H]1c1ccccc1`, the figures for the Kd in data set [1] and in data set [4] were 0.054 µM and 0.42 µM, respectively. Also, the values for the IC50 in data set [2] and in data set [3] were 0.5 µM and 0.099 µM, respectively.

As to `Cc1ccc(C[C@]2(C(=O)O)C[C@@H]2c2ccccc2)cc1`, the Kd was determined as 81 µM in data set [1] and 121 µM in data set [4].

For the molecule `O=C(O)[C@@]1(Cc2ccc(Cl)cc2)C[C@@H]1c1ccccc1`, the results for the dissociation constant (Kd) in data set [1] and in data set [4] were 84 µM and 152 µM, respectively. Also, the concentration for half-maximal inhibition (IC50) came to 48 µM in data set [2] and 14 µM in data set [3].

Turning to `O=C(O)[C@@]1(Cc2ccc(Cl)cc2)C[C@@H]1c1ccccc1` (racemic), the dissociation constant (Kd) stood at 0.156 µM in data set [1] and 0.76 µM in data set [4].

Regarding `Cc1ccc(C[C@]2(C(=O)O)C[C@@H]2c2ccccc2)cc1` (racemic), the Kd worked out at 0.077 µM in data set [1] and 1.2 µM in data set [4].

For the molecule `O=C(O)[C@@]1(Cc2ccccc2)C[C@@H]1c1ccccc1`, the dissociation constant Kd was 50 µM in data set [1] and 197 µM in data set [4].

Regarding `CCOC(=O)[C@@]1(Cc2ccccc2)C[C@@H]1c1ccccc1` (relative stereo), in data set [5], the outcome was inactive. The solubility result in data set [6] was “Insoluble”.

Consider `CC[C@]1(C(=O)O)C[C@@H]1c1ccccc1` (racemic), for which the dissociation constant Kd in data set [1] was 15 µM; in data set [4], 720 µM.

Turning to `O=C(O)[C@]1(Cc2ccccc2)C[C@H]1c1ccccc1`, the equilibrium dissociation constant (Kd) is 0.067 µM in data set [1] and 1.66 µM in data set [4].

As for `Cc1ccc(C[C@@]2(C(=O)O)C[C@H]2c2ccccc2)cc1`, the Kd in data set [1] is 0.028 µM; in data set [4], 0.49 µM.

As to `CC[C@@]1(C(=O)O)C[C@H]1c1ccccc1`, the Kd in data set [1] was 12.1 µM; in data set [4] it was 860 µM.

On to `O=C(O)[C@@]1(Cc2ccccc2)C[C@@H]1c1ccccc1` (racemic), for which the Kd amounted to 0.2 µM in data set [1] and 4.1 µM in data set [4].

In the case of `O=C(O)[C@@]1(CCc2ccccc2)C[C@@H]1c1ccccc1` (relative stereo), the Kd in data set [1] was found to be 14 µM; in data set [4] it was 27 µM.

Consider `O=C(O)[C@H]1C[C@@H]1c1ccccc1` (relative stereo), for which the values for the Kd in data set [1] and in data set [4] were 9.2 µM and 148 µM, respectively.

As to `CC[C@]1(C(=O)O)C[C@@H]1c1ccccc1`, the dissociation constant Kd is 1200 µM in data set [1] and above 2000 µM in data set [4].

Regarding H-MNLNI-OH, the equilibrium dissociation constant (Kd) in data set [1] worked out at 120 µM; in data set [4] it was 3000 µM.
